Experiment [1] is described as follows: Inhibition of IgE production in antigen-sensitized BALB/c mouse spleen cells. It is filed as functional, tissue-based.
A further experiment concerns Modoc virus. In words: Antiviral activity against Modoc virus-infected HeLa-H1 cells. It counts as functional, organism-based.
Experiment [2] relates to Vesicular stomatitis virus. Kind of experiment: Antiviral activity against VSV-infected Vero cells. It is filed as functional, organism-based.
The next experiment deals with Simian virus 40. Kind of experiment: Antiviral activity against SV40-infected Vero cells. It counts as functional, organism-based. The following applies: Betapolyomavirus macacae. The method in brief: (§1)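 Cells were seeded at about 50 000/well and infected 24 h later at MOI 0.1 or less, with drug added alongside. Once infectivity was evident, cells were washed and stained with methylene blue/carbol fuchsin in methanol for 10 min at room temperature.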

Experiment [3] has as its system California encephalitis virus. Kind of experiment: Antiviral activity against California encephalitis virus-infected Vero cells. It is filed as functional, cell-based.
The test system of the next experiment is Murine hepatitis virus. Kind of experiment: Antiviral activity against mouse hepatitis virus-infected NCTC clone-1469 cells. The settings on record: Murine coronavirus. It is filed as functional, organism-based. The method in brief: as §1
A further experiment deals with Enterovirus. In words: Antiviral activity against Rhinovirus-infected HeLa-H1 cells. It is filed as functional, organism-based.
For a further experiment, the system named is Vaccinia virus. Kind of experiment: Antiviral activity against Vaccinia virus-infected Vero cells. It is filed as functional, organism-based, Orthopoxvirus vaccinia.
For a further experiment, the system named is Human alphaherpesvirus 2. In words: Antiviral activity against HSV2-infected Vero cells. It counts as functional, organism-based.
A further experiment has as its system San Angelo virus. Kind of experiment: Antiviral activity against San Angelo virus-infected Vero cells. It counts as functional, organism-based.
[4] abbreviates: California encephalitis virus, Vero.

Drawing on ChEMBL document CHEMBL1138288, “2-phenylimidazopyridines, a new series of Golgi compounds with potent antiviral activity” (J Med Chem, 2007), this text covers IC50 for nine molecules.

The term IC50 denotes the point on the concentration scale where inhibition reaches its midpoint. On to `O=C(NC12CC3CC(CC(C3)C1)C2)c1cc2nc(-c3ccc(NC(=O)C45CC6CC(CC(C6)C4)C5)cc3)[nH]c2cn1`, for which the IC50 in experiment [1] (Mus musculus, BALB/c, Spleen) is 0.01 µM; in the experiment on Modoc virus, 0.1 µM; in experiment [2], greater than 2 µM; with Simian virus 40 it was greater than 2 µM; in [3] (setting [4]), 0.06 µM; in the experiment with Murine hepatitis virus, 0.02 µM. For the same molecule, the IC50 in the experiment on Enterovirus (Enterovirus, HeLa H1) turned out to be 0.04 µM; in the experiment on Vaccinia virus (Orthopoxvirus vaccinia, Vero), 0.14 µM; in the experiment on Human alphaherpesvirus 2 (Human alphaherpesvirus 2, Vero), 0.03 µM; with San Angelo virus (San Angelo virus, Vero), 0.06 µM.
On to `O=C(Nc1ccc(-c2nc3cc(C(=O)NC45CC6CC(CC(C6)C4)C5)ccc3[nH]2)cc1)c1ccc(Cl)c(Cl)c1`, for which the IC50 was 0.001 µM in experiment [1] (Mus musculus, BALB/c, Spleen); 0.006 µM with Modoc virus; greater than 2 µM in [2]; greater than 2 µM in the experiment on Simian virus 40; 0.02 µM in experiment [3] (setting [4]); 0.008 µM in the experiment with Murine hepatitis virus. In addition, the IC50 in the experiment on Enterovirus (Enterovirus, HeLa H1) came out at 0.02 µM; in the experiment on Vaccinia virus (Orthopoxvirus vaccinia, Vero) it was 0.02 µM; in the experiment with Human alphaherpesvirus 2 (Human alphaherpesvirus 2, Vero), 0.02 µM; with San Angelo virus (San Angelo virus, Vero) it was 0.006 µM.
Turning to `O=C(Nc1ccc(-c2nc3cc(NC(=O)C45CC6CC(CC(C6)C4)C5)ncc3[nH]2)cc1)C12CC3CC(C1)C(O)C(C3)C2` (stereo not given), the IC50 in experiment [1] (Mus musculus, BALB/c, Spleen) was 0.001 µM; in the experiment on Modoc virus, 0.02 µM; in [2], 1 µM; in the experiment on Simian virus 40, greater than 2 µM; in experiment [3] (setting [4]) it was 0.2 µM; in the experiment with Murine hepatitis virus, 0.02 µM. Besides, the IC50 in the experiment on Enterovirus (Enterovirus, HeLa H1) is 0.01 µM; with Vaccinia virus (Orthopoxvirus vaccinia, Vero), 0.12 µM; with Human alphaherpesvirus 2 (Human alphaherpesvirus 2, Vero) it was 0.06 µM; in the experiment on San Angelo virus (San Angelo virus, Vero), 0.06 µM.
In the case of `O=C(NC12CC3CC(C1)C(=O)C(C3)C2)c1cc2nc(-c3ccc(NC(=O)C45CC6CC(CC(O)(C6)C4)C5)cc3)[nH]c2cn1`, the IC50 in experiment [1] (Mus musculus, BALB/c, Spleen) was 0.14 µM; with Modoc virus, greater than 0.6 µM; in experiment [2], greater than 2 µM; with Simian virus 40 it was greater than 2 µM; in experiment [3] (setting [4]), 0.2 µM; in the experiment with Murine hepatitis virus it was greater than 0.6 µM. Also, the IC50 was 0.1 µM in the experiment on Enterovirus (Enterovirus, HeLa H1); greater than 2 µM with Vaccinia virus (Orthopoxvirus vaccinia, Vero); greater than 2 µM with Human alphaherpesvirus 2 (Human alphaherpesvirus 2, Vero); 0.2 µM with San Angelo virus (San Angelo virus, Vero).
On to `O=C(Nc1ccc(-c2nc3cc(C(=O)NC45CC6CC(C4)C(=O)C(C6)C5)ncc3[nH]2)cc1)c1ccc(Cl)cc1`, for which the IC50 in experiment [1] (Mus musculus, BALB/c, Spleen) is 0.00015 µM; in the experiment on Modoc virus, greater than 0.6 µM; in experiment [2], 1 µM; with Simian virus 40, greater than 2 µM; in experiment [3] (setting [4]), 0.2 µM; with Murine hepatitis virus, 0.1 µM. Moreover, the IC50 in the experiment with Enterovirus (Enterovirus, HeLa H1) was 0.02 µM; with Vaccinia virus (Orthopoxvirus vaccinia, Vero) it was 0.04 µM; in the experiment with Human alphaherpesvirus 2 (Human alphaherpesvirus 2, Vero) it was 0.04 µM; in the experiment on San Angelo virus (San Angelo virus, Vero) it was 0.135 µM.
Consider `O=C(Nc1ccc(-c2nc3cc(NC(=O)C45CC6CC(CC(C6)C4)C5)ccc3[nH]2)cc1)C12CC3CC(CC(C3)C1)C2`, for which the IC50 was 0.001 µM in experiment [1] (Mus musculus, BALB/c, Spleen); 0.02 µM in the experiment on Modoc virus; greater than 2 µM in experiment [2]; 1.2 µM in the experiment on Simian virus 40; 0.03 µM in experiment [3] (setting [4]); 0.012 µM with Murine hepatitis virus. Besides, the IC50 worked out at 0.06 µM in the experiment with Enterovirus (Enterovirus, HeLa H1); 0.4 µM in the experiment with Vaccinia virus (Orthopoxvirus vaccinia, Vero); 0.02 µM in the experiment with Human alphaherpesvirus 2 (Human alphaherpesvirus 2, Vero); 0.06 µM with San Angelo virus (San Angelo virus, Vero).
Consider `O=C(Nc1ccccn1)c1ccc2[nH]c(-c3ccc(NC(=O)C45CC6CC(CC(C6)C4)C5)cc3)nc2c1` (stereo in doubt; 1h), for which the IC50 in experiment [1] is 0.004 µM; in the experiment with Modoc virus, 0.06 µM; in experiment [2], greater than 2 µM; in the experiment with Simian virus 40, greater than 2 µM; in experiment [3] (vero), 0.06 µM; in the experiment on Murine hepatitis virus, 0.02 µM. Besides, the IC50 was 0.02 µM with Enterovirus (hela-h1), 0.04 µM with Vaccinia virus (vero), 0.03 µM in the experiment with Human alphaherpesvirus 2 (vero) and 0.02 µM with San Angelo virus (vero).
Take `O=C1C2CC3CC1CC(C(=O)Nc1ccc(-c4nc5cc(NC(=O)C67CC8CC(C6)C(=O)C(C8)C7)ncc5[nH]4)cc1)(C3)C2`: the IC50 in experiment [1] (Mus musculus, BALB/c, Spleen) was 0.045 µM; in the experiment with Modoc virus, greater than 0.6 µM; in experiment [2], greater than 2 µM; in the experiment with Simian virus 40 it was 1 µM; in experiment [3] (setting [4]) it was 0.2 µM; in the experiment on Murine hepatitis virus, greater than 0.6 µM. For the same molecule, the IC50 is greater than 2 µM in the experiment with Enterovirus (Enterovirus, HeLa H1); greater than 2 µM with Vaccinia virus (Orthopoxvirus vaccinia, Vero); greater than 2 µM with Human alphaherpesvirus 2 (Human alphaherpesvirus 2, Vero); 0.2 µM with San Angelo virus (San Angelo virus, Vero).
As for `O=C1C2CC3CC1CC(C(=O)Nc1ccc(-c4nc5cc(NC(=O)C67CC8CC(CC(C8)C6)C7)ncc5[nH]4)cc1)(C3)C2`, the IC50 in [1] (Mus musculus, BALB/c, Spleen) is 0.004 µM; in the experiment with Modoc virus, greater than 0.6 µM; in experiment [2], greater than 2 µM; with Simian virus 40, greater than 2 µM; in [3] (setting [4]) it was 0.2 µM; in the experiment on Murine hepatitis virus, 0.2 µM. The IC50 with Enterovirus (Enterovirus, HeLa H1) is greater than 2 µM; with Vaccinia virus (Orthopoxvirus vaccinia, Vero) it was 0.4 µM; in the experiment with Human alphaherpesvirus 2 (Human alphaherpesvirus 2, Vero), 0.25 µM; with San Angelo virus (San Angelo virus, Vero) it was 0.2 µM.
